Measured values as given in the EternaBench riboswitch data.

Test system: MS2 coat protein
Test: apparent Kd, MS2 coat protein; higher = weaker binding; RNA-MaP array; FMN 200 µM where present
Summary of the method: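 SNAP-549-labelled MS2 coat protein, doubled from 0.7 or 1.5 nM to 3 µM, was titrated over designs transcribed by stalled E. coli RNA polymerase on Illumina sequencing-chip clusters. Titrations were run without and then with constant ligand in 100 mM Tris-HCl pH 7.5, 80 mM KCl, 4 mM MgCl2, BSA, DTT, yeast tRNA and Tween-20. The apparent Kd is the median of filtered per-cluster fits to green signal normalised to red-channel RNA signal and control-cluster median Fmax.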

[1] = designed as: OFF switch for flavin mononucleotide, no ligand
[2] = ligand present: flavin mononucleotide, designed as: OFF switch for flavin mononucleotide
[3] = designed as: ON switch for flavin mononucleotide, no ligand
[4] = ligand present: flavin mononucleotide, designed as: ON switch for flavin mononucleotide

Sequence	apparent Kd [1] [µM]	apparent Kd [2] [µM]	apparent Kd [3] [µM]	apparent Kd [4] [µM]
UAGGUGGAAGGAUAUACAUAUGGCCUAUGAGAUACUUCACGACAUGAGGAUCACCCAUGUAGAAGGUCUACCGU	0.0179	0.0394		
AGAAGACAUGAGGAUCACCCAUGUGGGAUUAUGGGAGGAUAUACAAAGACGAGAGUCAGAGUAGAAGGCCUAGGAC			0.0656	0.0267
AUUAUUAAGGUAGGAUAUAGUAAAAUAAUUUAAUUAGAAGGAUCUCACAUGAGGAUCACCCAUGUAAGAGGAUCACCCAUGUAU	0.0109	0.00953		
UACUGGUGUGAGAAGGGACGUAUCUCCAUGAGGGUAGGGCUAUUAGAGAAGUCAGGAUAUCACAUGAGGAUCACCCAUGUGACG	0.00825	0.0099		
GCCAUCGCAUGAGGAUAUGCUCCCGUUUCGGGAGCAGAAGGCAUGUCAUAAGACAUGAGGAUCACCCAUGUAGAUAAGGUGGCA			0.337	0.0127
GGAAUUAAGGGAGGAUAUAGGCGACAUGAGGAUCACCCAUGUACGGAGGGCUCUUCCCGUGUUCACUAGAAGGCCCAUGUUACC	0.0165	0.0737		
GCGCGCGUUGUGAGGAUAUUGUGUGUGAAAGCGCGCGAGAAGGCACAUGAGGAUCACCCAUGUAAGGUGUGUGU	0.455	0.392		
AAACGCCAACAUGAGGAUCACCCAUGUUCUAGUUUAGGGUCGCAGGAUAUGACUUCGAAGCUUAGUCAGAAGGGUGAAUCCACA			0.0145	0.0105
AGUGUGUGGCAGGAUAUUCUAAUCGUGAGUCGGGAAGAAGGGUCUACAUGAGGAUCACCCAUGUAAGCGGUUGA	0.132	0.144		
AGGUAAGAGUUAAUUGUGACGGUGAGAAGGCAAUAGUUUGUGACCGACAUGAGGAUCACCCAUGUUGAGGAUAUCACCACCUAC	0.00959	0.0401		
CUUAUAAUUGAAGGAUAUCUAUAUCCAACAUGAGGAUCACCCAUGUUGAGGAUCACCCAUGUAAAGGAGAAGGUUAAUUAUAAG			0.104	0.0227
GAGAAGAAGUUAGGAUAUUGGAUAGGGACGGACUAAGAAGGAGCACAUACAUGAGGAUCACCCAUGUUAGAAGAAGAUCCUCCA	0.0323	0.0255		
GCCCUUUCUGAGGAUAUUAUCUGGUUCGAUUGAUAAGAAGGCAGUACAUGAGGAUCACCCAUGUGGUUCGUUUG	0.0996	0.242		
AUUAUUAAGUUAGGAUAUAGUAAAAUGAUUUAGUUAGAAGGAGCUCACAUGAGGAUCACCCAUGUAAGAGGAUCACCCAUGUAU	0.0238	0.0156		
AACUGUACAGGAUAUACAUGAGGAUCACCCAUGUGAGAAUUAAGUGGAGAACCACAAAGUAGAAGGGUACAGGA	0.0448	0.286		
UAUGUUAGCACAGGAUAUUGUUAUUAUUUAAUUCAAGAAGGGUGUACAUGAGGAUCACCCAUGUUAUGGUUUUAUCUUUUACAA	1.28	0.457		
AAAGAGCGAGGAUAUACAUGAGGAUCACCCAUGUAAAGAUGCAUGGUCUGAACGUCUGGUAGAAGGCGUAUGAA	0.135	0.12		
CCAGCAACAUGAGGAUCACCCAUGUAGGAUAUCGCUAUUGUAAUCAUGAAACAUGAUUACAAUAGCGAGAAGGACAUAUGCUGG	0.00631	0.0101		
ACGUUUUUUGAGGAUAUGCGAUAUUUUUUUAUCGUAGAAGGCGAUACAUGAGGAUCACCCAUGUUUAUGGGCAU	0.197	0.204		
GUCCUCAUGACAUGAGGAUCACCCAUGUAUUAUUUGUUAACUGAGGAUAUACUCUUAAUUUUUAUGUAGAAGGCAGAUUCGGUC	0.0356	0.0399		
GCAGCAUAGUUUACUAGCUGUUACAUGAGGAUCACCCAUGUUCAGGAUAUGGUCUGGAUUACAGGCCAGAAGGGAACAAGCUGC	0.0148	0.012		
CUAUAUAUAUGAGGAUAUGUAUAUCCAACAUGAGGAUCACCCAUGUUGAGGAUCACCCAUGUAAAGCAGAAGGCAUAUAUAUAG			0.0227	0.0134
CCCAAACUUGGGUUUGGUGGUGCAUAGGAUAUGCUUGAACAUGAGGAUCACCCAUGUACUAUUGUGCAGAAGGGUGCAUGGCAA			0.401	0.0291
CUGAUGUUAGGAUAUCAGGCUGUGCGCGAAAACGGGCGGCAUGAGAAGGAACAUGAGGAUCACCCAUGUGACGG	0.0473	0.124		

Sequence	apparent Kd [1] [µM]	apparent Kd [2] [µM]	apparent Kd [3] [µM]	apparent Kd [4] [µM]
UAAGUUGUGGUAGGAUAUACUUUAAAUUUCUCUAUCCAUACAUGAGGAUCACCCAUGUUUACAUUGUAGAAGGACCUUUUUGUU	0.0242	0.0211		
GUCUGGCUAGGAUAUACAGAAUCCACGAGUCGGUUGCCCUGACAUGAGGAUCACCCAUGUAGAAGGAGCGAGAA	0.0179	0.0243		
UCAUUUCUGUAAGGAUAUUAAUUCAUGACGAUACAUGAGGAUCACCCAUGUUAAGAAGGUACAAAUACAAAUAAUGCAUUGUUC	0.0118	0.0106		
GCUGACGAUGUAGGAUAUCUCGACGAUAAGUCGAGAGAAGGACAUGAGGAUCACCCAUGUAACUCUACGUCAGCGAGGAAACUC	0.0168	0.018		
GCUUGGCGAGGAUAUACAUGAGGAUCACCCAUGUGAGAGAAUAAAGUGAGGAAGAAAAGUAGAAGGCGCUGAGG	0.054	0.271		
CUGUGUGACCGAGGAUAUAGACAUGAGGAUCACCCAUGUACGCCCAUCCAUGAAAGGUCCGUCGUCUAGAAGGCGGAGGCAAUG	0.0112	0.0234		
UGAUAGGACAGAGGAUAUGCGUAUAGUUAUCUCUACAUGAGGAUCACCCAUGUAGAAGGCUGUCCUAUCUAAGUCGGAAACGAC	0.00535	0.00522		
UCGUUGUCAGGAUAUCGUUAAUUUAAUUGUUUGUAUUAGUUCGAGAAGGGACAUGAGGAUCACCCAUGUUUGCU	0.031	0.0868		
UGAUAACAUGUAGGAUAUGCAGCAUUGACCACUGCAGAAGGACAUGAGGAUCACCCAUGUAGUUGUACUAUGGGAUCACGCAAU	0.419	0.194		
AGUGUCAUCGAGAAGGCCUUAAGAACAUGAGGAUCACCCAUGUAACAUGGGAGGAUAUCGAUGAUACAGCUACGUUUCGUAGCA			0.0124	0.00521
CAGUACUGAGGAUAUACAUGAGGAUCACCCAUGUGUUCGAUACUAGUGAGGUCGAUUAGUAGAAGGCAGUACUG	0.0213	0.248		
GGACGUCGCAUAAACAUGAGGAUCACCCAUGUAACUAGACAUGAGGAUAUGGAUCCUAAUUGGAUCCAGAAGGUAUGGACGUCC			0.298	0.2
ACCAUAAACAUAGGAUAUAGAAUAAGAACUACUUACAUGAGGAUCACCCAUGUUAUAUUUGGGUACUAGAAGGAUGAGUGUUAA			0.387	0.259
AUGCCGUGCAGAGCGCGACGGCGAACAUGAGGAUCACCCAUGUAGGAUAUACUACACAAAGUGUAGUAGAAGGACGUGCGGCAC	0.0209	0.0308		
GGAAGCUCAACGGAGCUAAGGUAGAAGGAUAUCCACGGCUAUAUCCACAUGAGGAUCACCCAUGUGGAGAAGGUCUAUCUUAAG	0.00583	0.0104		
AAAUCGGCGGAGAAGGGACCUUUACCCUAUCGGUCAGGAUAUCCGCUACAUGAGGAUCACCCAUGUGCCGGGUGUCCGCGUGUG	0.0222	0.0122		
CGCUAUGAUGGGUUUAAUGGAGCAUAGGAUAUGCUUGUACAUGAGGAUCACCCAUGUUAUAUUGUGCAGAAGGGUGCAUUUGCG			0.433	0.157
AGCUACGUUUCGUAGCAGCUAGGUGAGGAUAUUCAAUUUUUCACAUGAGGAUCACCCAUGUAAAAGAAGAAGGCGCCUAGAAAG			0.00428	0.00425
AGUGUCAUCGAGAAGGCCUCAUGGACAUGAGGAUCACCCAUGUAAAAUGGGAGGAUAUCGAUGAUACAGCUACGUUUCGUAGCA			0.226	0.0697
ACAAAACAUGUAGGAUAUCGAUUGCGUCGCGAUCGAGAAGGACAAGAGGGUCACCCUUGUACAUGAGGAUCACCCAUGUCAUGU	0.202	0.149		
GGAAAACAUGAGGAUCACCCAUGUGAGGAUAUCGAUGUCCACCCUCCCGUGCGGGACUCGAGAAGGCACUUGGA	0.0509	0.0564		
UAUCGUGUUCGAGGAUAUGAAACUAGGCCGGGCACUGUAUACCCGCCUGUCUCAGAAGGCGGACAUGAGGAUCACCCAUGUAAA	0.202	0.0174		
GGAUCGAAUGUGAGGAUAUACCACUGGAUACAGUGGUAGAAGGCACAUGAGGAUCACCCAUGUCUCUACGAUCC	0.0196	0.111		
AUUGGUGAGUAGAAGGUACGAUAUUAGUUAUAGUAAGGAUAUACUAACAUGAGGAUCACCCAUGUAUAAAUGGAUAAAUUAUCU			0.0117	0.00898
